Data set [1] is described as follows: Bioavailability as maximal plasma concentration in rats after 10 mg/kg oral dose. It counts as ADME, organism-based. The arrangement: dose 10 mg/kg, route oral. The conditions noted are these: rat.
Data set [2] deals with MT2. Nature of the data set: Cytotoxicity was determined by 50% reduction in the number of viable MT2 cells with HIV-1RF. Format: functional. The conditions noted are these: Homo sapiens, read-out: TC50 (the source's name). Put shortly:
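TC50 taken as concentration giving 50% fewer viable cells, with viability read by tetrazolium dye metabolism.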

The subject of data set [3] is MT2. Nature of the data set: Concentration which reduced the concentration of HIV viral RNA by 90% from the level measured in an untreated infected culture. Format: functional. The conditions noted are these: Homo sapiens. In short, it runs like this: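 MT-2 cells infected with HIV-1 RF. Uninfected cells preincubated 30 min with serial dilutions of compound in culture medium, then virus added; cultured 3 days at 37 °C, 5% CO₂. Lysed cells assayed for HIV RNA by microtiter plate hybridization. IC90 = concentration lowering viral RNA 90% versus untreated infected culture.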

Data set [4] has as its target Human immunodeficiency virus type 1 protease (Human immunodeficiency virus 1, UniProt Q72874). Nature of the data set: Inhibition of HIV protease, measured by assaying the cleavage of a fluorescent peptide substrate using HPLC.
The nature of data set [5]: Bioavailability as maximal plasma concentration in dogs after 2.5 mg/kg oral dose. Set-up: dose 2.5 mg/kg, route oral. Conditions: dog. It counts as ADME, organism-based, Canis lupus familiaris.

`CC(=O)c1cccc(CN2C(=O)N(Cc3cccc(C(C)=O)c3)[C@H](Cc3ccccc3)[C@H](O)[C@@H](O)[C@H]2Cc2ccccc2)c1`: the Cmax (commonly the peak of the concentration-time curve) in data set [1] turned out to be 0.5 µM. Moreover, the CC50 in the data set with MT2 [2] is 20000 nM. Also, it took 39 nM to reach the 90% level in the data set on MT2 [3] (IC90). Further, the affinity in data set [4] corresponds to a Ki of 0.06 nM.

In data set [1], `O=C1N(Cc2cccc(-c3c[nH]cn3)c2)[C@H](Cc2ccccc2)[C@H](O)[C@@H](O)[C@@H](Cc2ccccc2)N1Cc1cccc(-c2c[nH]cn2)c1` showed a Cmax below 0.042 µM. In the data set on MT2 [2], the CC50 is 8800 nM. Further, in the data set with MT2 [3], the IC90 – broadly, the concentration at which the effect reaches the 90% level – is 84 nM. Also, in data set [4], affinity was put at a Ki of 0.19 nM.

For the compound `CCC(=O)c1cccc(CN2C(=O)N(Cc3cccc(C(=O)CC)c3)[C@H](Cc3ccccc3)[C@H](O)[C@@H](O)[C@H]2Cc2ccccc2)c1`, in the data set on MT2 [2], the CC50 was above 80000 nM. In the data set on MT2 [3], this compound yielded an IC90 of 142 nM. Also, in data set [4], the Ki (commonly a dissociation constant, usually derived from enzyme kinetics or from competition with a known ligand) stood at 0.21 nM.

As for `O=C1N[C@H](Cc2ccccc2)[C@H](O)[C@@H](O)[C@@H](Cc2ccccc2)N1Cc1cccc(-c2cc[nH]n2)c1`, in data set [1], the Cmax worked out at 0.78 µM. Besides, the CC50 in the data set with MT2 [2] is 21000 nM. Further, the IC90 with MT2 [3] was determined as 67 nM. The compound further displayed a Ki in data set [4] of 0.26 nM.

With `O=C1N(Cc2cccc(C(=O)C(F)(F)F)c2)[C@H](Cc2ccccc2)[C@H](O)[C@@H](O)[C@@H](Cc2ccccc2)N1Cc1cccc(C(=O)C(F)(F)F)c1`, the CC50 in the data set on MT2 [2] worked out at 5400 nM. In addition, in the data set on MT2 [3], the 90% effect level (IC90) was put at 33 nM. Further, the Ki in data set [4] amounted to 0.037 nM.

Take `CCC/C(=N/O)c1cccc(CN2C(=O)N(Cc3cccc(/C(CCC)=N/O)c3)[C@H](Cc3ccccc3)[C@H](O)[C@@H](O)[C@H]2Cc2ccccc2)c1`: the CC50 with MT2 [2] was determined as 3700 nM. Besides, in the data set on MT2 [3], the IC90 stood at 64 nM. In data set [4], the affinity corresponds to a Ki of 0.031 nM.

As to `O=C1N(Cc2cccc(-c3nc[nH]n3)c2)[C@H](Cc2ccccc2)[C@H](O)[C@@H](O)[C@@H](Cc2ccccc2)N1Cc1cccc(-c2nc[nH]n2)c1`, the CC50 in the data set with MT2 [2] turned out to be 53000 nM. For the same compound, in the data set on MT2 [3], the IC90 was 128 nM. The compound also registered a Ki in data set [4] of 0.052 nM.

As for `O=C1N(Cc2cccc(/C(=N/O)C(F)(F)F)c2)[C@H](Cc2ccccc2)[C@H](O)[C@@H](O)[C@@H](Cc2ccccc2)N1Cc1cccc(/C(=N\O)C(F)(F)F)c1`, the CC50 in the data set with MT2 [2] amounted to 14000 nM. In the data set on MT2 [3], this compound yielded an IC90 of 714 nM. In data set [4], this compound had a Ki of 3.9 nM.

In turn, `O=Cc1cccc(CN2C(=O)N(Cc3cccc(C=O)c3)[C@H](Cc3ccccc3)[C@H](O)[C@@H](O)[C@H]2Cc2ccccc2)c1` registered a Cmax in data set [1] of 0.26 µM. Further, the CC50 in the data set on MT2 [2] was 19000 nM. For the same compound, the IC90 with MT2 [3] came out at 36 nM. The same compound had a Ki in data set [4] of 0.44 nM.

Compound `O=C1N(Cc2cccc(CO)c2)[C@H](Cc2ccccc2)[C@H](O)[C@@H](O)[C@@H](Cc2ccccc2)N1Cc1cccc(-c2cc[nH]n2)c1` gave a Cmax in data set [1] of 0.11 µM. In the data set with MT2 [2], the CC50 is 20000 nM. Further, the IC90 in the data set with MT2 [3] was found to be 234 nM. Moreover, the affinity in data set [4] corresponds to a Ki of 0.16 nM.

Consider `O=C1N(Cc2cccc(-c3nnn[nH]3)c2)[C@H](Cc2ccccc2)[C@H](O)[C@@H](O)[C@@H](Cc2ccccc2)N1Cc1cccc(-c2nnn[nH]2)c1`, for which, in the data set with MT2 [2], the CC50 amounted to 78000 nM. The compound also gave a concentration for an effect of 90% (IC90) with MT2 [3] above 70000 nM. In data set [4], this compound had a Ki of 6.6 nM.

Regarding `CC/C(=N/O)c1cccc(CN2C(=O)N(Cc3cccc(/C(CC)=N/O)c3)[C@H](Cc3ccccc3)[C@H](O)[C@@H](O)[C@H]2Cc2ccccc2)c1`, the CC50 with MT2 [2] was determined as 5000 nM. Moreover, the 90% effect level in the data set with MT2 [3] (IC90) was put at 7 nM. The Ki in data set [4] was 0.031 nM.

The compound `CC(C)(C)C(=O)c1cccc(CN2C(=O)N(Cc3cccc(C(=O)C(C)(C)C)c3)[C@H](Cc3ccccc3)[C@H](O)[C@@H](O)[C@H]2Cc2ccccc2)c1` gave a Ki in data set [4] of 3.6 nM.

Take `CCCC(=O)c1cccc(CN2C(=O)N(Cc3cccc(C(=O)CCC)c3)[C@H](Cc3ccccc3)[C@H](O)[C@@H](O)[C@H]2Cc2ccccc2)c1`: the CC50 with MT2 [2] was above 77000 nM. For the same compound, the 90% effect level with MT2 [3] (IC90) was put at 1440 nM. This compound also yielded a Ki in data set [4] of 1.4 nM.

In the case of `O=C1N(Cc2cccc(-c3cn[nH]c3)c2)[C@H](Cc2ccccc2)[C@H](O)[C@@H](O)[C@@H](Cc2ccccc2)N1Cc1cccc(-c2cn[nH]c2)c1`, the Cmax in data set [1] is 0.075 µM. For the same compound, the CC50 in the data set with MT2 [2] amounted to 1400 nM. The compound further gave an IC90 with MT2 [3] of 32 nM. The compound further displayed a Ki in data set [4] of 0.62 nM.

Turning to `O=C(NCCN1CCOCC1)c1cccc(CN2C(=O)N(Cc3cccc(-c4cc[nH]n4)c3)[C@H](Cc3ccccc3)[C@H](O)[C@@H](O)[C@H]2Cc2ccccc2)c1`, the CC50 in the data set on MT2 [2] worked out at 43000 nM. This compound gave an IC90 in the data set with MT2 [3] of 128 nM. For the same compound, the affinity in data set [4] corresponds to a Ki of 0.052 nM.

Compound `O=C1N(Cc2cccc(/C=N\O)c2)[C@H](Cc2ccccc2)[C@H](O)[C@@H](O)[C@@H](Cc2ccccc2)N1Cc1cccc(/C=N/O)c1` registered a Cmax in data set [1] of 0.3 µM. The CC50 in the data set with MT2 [2] was 16000 nM. Also, the IC90 in the data set on MT2 [3] came to 5 nM. In data set [4], the Ki is 0.01 nM.

In the case of `O=C1N(Cc2cccc(-c3cc[nH]n3)c2)[C@H](Cc2ccccc2)[C@H](O)[C@@H](O)[C@@H](Cc2ccccc2)N1Cc1cccc(-c2cc[nH]n2)c1`, the Cmax in data set [1] was 0.068 µM. Moreover, in the data set with MT2 [2], the CC50 is 4200 nM. This compound registered an IC90 with MT2 [3] of 20 nM. In addition, the Ki in data set [4] turned out to be 0.027 nM.

The compound `C/C(=N/O)c1cccc(CN2C(=O)N(Cc3cccc(/C(C)=N/O)c3)[C@H](Cc3ccccc3)[C@H](O)[C@@H](O)[C@H]2Cc2ccccc2)c1` came in with a Cmax in data set [1] of 0.06 µM. The CC50 in the data set with MT2 [2] worked out at 81000 nM. Also, in the data set with MT2 [3], the IC90 is 2 nM. In data set [4], this compound registered a Ki of 0.018 nM.

For `O=C1N(Cc2cccc(-c3ncc[nH]3)c2)[C@H](Cc2ccccc2)[C@H](O)[C@@H](O)[C@@H](Cc2ccccc2)N1Cc1cccc(-c2ncc[nH]2)c1`, the CC50 in the data set on MT2 [2] is 78000 nM. The compound further gave an IC90 in the data set on MT2 [3] of 234 nM. For the same compound, in data set [4], the affinity, expressed as Ki, was 0.16 nM.

Regarding `O=C1N(Cc2cccc(-c3c[nH]nn3)c2)[C@H](Cc2ccccc2)[C@H](O)[C@@H](O)[C@@H](Cc2ccccc2)N1Cc1cccc(-c2c[nH]nn2)c1`, the CC50 in the data set on MT2 [2] came out at 47000 nM. For the same compound, in the data set with MT2 [3], the IC90 was 94 nM. The compound also registered a Ki in data set [4] of 0.17 nM.

Compound `Nc1cccc(CN2C(=O)N(Cc3cccc(-c4cc[nH]n4)c3)[C@H](Cc3ccccc3)[C@H](O)[C@@H](O)[C@H]2Cc2ccccc2)c1` came in with a Cmax in data set [5] of 0.85 µM. Besides, the CC50 in the data set on MT2 [2] turned out to be 6800 nM. Further, the concentration for an effect of 90% (IC90) in the data set with MT2 [3] was determined as 27 nM. Further, the Ki in data set [4] worked out at 0.035 nM.

`O=C1N(Cc2cccnc2)[C@H](Cc2ccccc2)[C@H](O)[C@@H](O)[C@@H](Cc2ccccc2)N1Cc1cccc(-c2cc[nH]n2)c1`: the CC50 with MT2 [2] turned out to be 6300 nM. In the data set with MT2 [3], this compound came in with an IC90 of 94 nM. Also, the Ki in data set [4] amounted to 0.17 nM.

Regarding `O=C1N(Cc2ccc(O)cc2)[C@H](Cc2ccccc2)[C@H](O)[C@@H](O)[C@@H](Cc2ccccc2)N1Cc1cccc(-c2cc[nH]n2)c1`, the CC50 in the data set with MT2 [2] was determined as 4800 nM. In the data set on MT2 [3], this compound registered an IC90 of 30 nM. Besides, the Ki in data set [4] was 0.021 nM.

As for `COC(=O)c1cccc(CN2C(=O)N(Cc3cccc(-c4cc[nH]n4)c3)[C@H](Cc3ccccc3)[C@H](O)[C@@H](O)[C@H]2Cc2ccccc2)c1`, the Cmax in data set [1] worked out at 0.32 µM. Besides, the CC50 in the data set with MT2 [2] was 5700 nM. For the same compound, in the data set with MT2 [3], the IC90 came to 32 nM. In addition, the Ki in data set [4] amounted to 0.14 nM.

`Nc1cccc(CN2C(=O)N(Cc3cccc(N)c3)[C@H](Cc3ccccc3)[C@H](O)[C@@H](O)[C@H]2Cc2ccccc2)c1` [MOZENAVIR]: the peak level in data set [1] (Cmax) was 2.25 µM.
